Measurements as given in ChEMBL document CHEMBL1121797, “Studies on chiral interactions of 1-(2,5-dimethoxy-4-methylphenyl)-2-aminopropane and the corresponding N-hydroxy metabolites with cytochrome P-450” (J Med Chem, 1981).

Key:
[1] = Extent rates of formation of metabolic intermediate Cytochrome P-450 at compound concentration of 3.75-120 uM; type: ADME
How it was run: (§1)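 Rabbit liver microsomes at 2 mg protein/mL with 0.1 mM EDTA, 37 °C, NADPH-dependent. Substrate tested at several concentrations. ΔA457–500 nm followed against time. Rate is the initial slope per nmol P-450 per min; extent is the plateau absorbance. Runs disturbed by a transient 450-nm species were discarded.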

[2] = Initial rates of formation of metabolic intermediate Cytochrome P-450 with compound concentration of 30 uM; type: ADME
How it was run: (§2)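 Cross-inhibition in NADPH-supplemented rabbit liver microsomes at 37 °C. Preincubation with amine at 30, 150 or 300 μM while 457-nm complex formation was monitored. Once it plateaued (6–8 min), racemic hydroxylamine was added at 300 μM. Initial rate and plateau extent were read from ΔA457–500 nm vs time, per nmol P-450.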

Cytochrome P450 2C19 [3] = biological target: T1, Cytochrome P450 2C19 (Homo sapiens, UniProt P33261); test: Inhibitory effect in formation of metabolic intermediate complex between Cytochrome P450 and racemic compound 2 initially, on pre-incubation with compound at 30 uM; type: ADME, Oryctolagus cuniculus; conditions: rabbit
T1 sequence (P33261 whole entry): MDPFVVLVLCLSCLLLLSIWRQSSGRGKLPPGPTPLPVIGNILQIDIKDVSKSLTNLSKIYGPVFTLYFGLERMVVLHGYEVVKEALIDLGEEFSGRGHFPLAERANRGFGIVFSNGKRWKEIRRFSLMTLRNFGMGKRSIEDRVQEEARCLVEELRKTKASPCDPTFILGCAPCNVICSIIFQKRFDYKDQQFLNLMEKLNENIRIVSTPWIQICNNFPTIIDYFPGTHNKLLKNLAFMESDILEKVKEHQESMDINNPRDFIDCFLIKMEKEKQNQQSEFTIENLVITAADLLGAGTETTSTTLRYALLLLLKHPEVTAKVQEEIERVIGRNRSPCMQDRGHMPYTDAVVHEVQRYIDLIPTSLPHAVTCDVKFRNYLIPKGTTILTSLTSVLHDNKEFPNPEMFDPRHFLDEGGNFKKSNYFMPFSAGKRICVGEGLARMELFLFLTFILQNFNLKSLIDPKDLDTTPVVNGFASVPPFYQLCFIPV

Cytochrome P450 2C19 [4] = biological target: T1, Cytochrome P450 2C19; test: Inhibitory effect in formation of metabolic intermediate complex between Cytochrome P450 and racemic compound 2 initially, on pre-incubation with compound at 150 uM; type: ADME, Oryctolagus cuniculus; conditions: rabbit
[5] = Lag time between the addition of compound (30 uM) and the first appearance of chromophore; type: ADME
How it was run: (§3)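 Rabbit liver microsomes at 2 mg protein/mL with 0.1 mM EDTA, 37 °C, substrate 30 μM. Complex formation started with 0.4 mM NADPH and followed by dual-wavelength absorbance, 457 vs 500 nm. Initial rate is the initial slope, ΔA×10^4 per nmol P-450 per min. Extent is the plateau absorbance. Lag is the time from NADPH addition to first 457-nm chromophore. Triplicate or single runs.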

Cytochrome P450 2C19 [6] = biological target: T1, Cytochrome P450 2C19; test: Inhibitory effect in formation of metabolic intermediate complex between Cytochrome P450 and racemic 2 at extent, on preincubation with Racemic compound 2 (300 uM) at 30 uM; type: ADME, Oryctolagus cuniculus; conditions: rabbit; how it was run: as §2
Cytochrome P450 2C19 [7] = biological target: T1, Cytochrome P450 2C19; test: Inhibitory effect in formation of metabolic intermediate complex between Cytochrome P450 and racemic compound 2 at extent, on pre-incubation with compound at 300 uM; type: ADME, Oryctolagus cuniculus; conditions: rabbit
[8] = Initial rates of formation of metabolic intermediate Cytochrome P-450 at compound concentration of 30 uM; type: ADME; how it was run: as §3
Cytochrome P450 2C19 [9] = biological target: T1, Cytochrome P450 2C19; test: Inhibitory effect in formation of metabolic intermediate complex between Cytochrome P450 and racemic 2 initially, on pre-incubation with Racemic compound 2 (300 uM) at 300 uM; type: ADME, Oryctolagus cuniculus; conditions: rabbit
Cytochrome P450 2C19 [10] = biological target: T1, Cytochrome P450 2C19; test: Apparent binding affinity constant of compound (10.8-60.0) for Cytochrome P450; type: ADME, Oryctolagus cuniculus; conditions: read-out: Ks
Cytochrome P450 2C19 [11] = biological target: T1, Cytochrome P450 2C19; test: Inhibitory effect in formation of metabolic intermediate complex between Cytochrome P450 and racemic compound 2 initially, on pre-incubation with compound at 300 uM; type: ADME, Oryctolagus cuniculus; conditions: rabbit
[12] = Initial rates of formation of metabolic intermediate Cytochrome P-450 with compound concentration of 300 uM; type: ADME; how it was run: as §2
Cytochrome P450 2C19 [13] = biological target: T1, Cytochrome P450 2C19; test: Inhibitory effect in formation of metabolic intermediate complex between Cytochrome P450 and racemic compound 2 at extent, on preincubation with compound at 150 uM; type: ADME, Oryctolagus cuniculus; conditions: rabbit
Cytochrome P450 2C19 [14] = biological target: T1, Cytochrome P450 2C19; test: Inhibitory effect in formation of metabolic intermediate complex between Cytochrome P450 and racemic compound 2 at extent, on pre-incubation with Racemic 2 (300 uM) at 150 uM; type: ADME, Oryctolagus cuniculus; conditions: rabbit
Cytochrome P450 2C19 [15] = biological target: T1, Cytochrome P450 2C19; test: Inhibitory effect in formation of metabolic intermediate complex between Cytochrome P450 and racemic compound 2 initially, on preincubation with Racemic compound 2 (300 uM) at 150 uM; type: ADME, Oryctolagus cuniculus; conditions: rabbit; how it was run: as §2
[16] = Initial rates of formation of metabolic intermediate Cytochrome P-450 at compound concentration of 3.75-120 uM; type: ADME; how it was run: as §1
Cytochrome P450 2C19 [17] = biological target: T1, Cytochrome P450 2C19; test: Inhibitory effect in formation of metabolic intermediate complex between Cytochrome P450 and racemic compound 2 at extent, on pre-incubation with Racemic 2 (300 uM) at 300 uM; type: ADME, Oryctolagus cuniculus; conditions: rabbit
[18] = Initial rates of formation of metabolic intermediate Cytochrome P-450 with compound concentration of 150 uM; type: ADME; how it was run: as §2
[19] = Extent rates of formation of metabolic intermediate Cytochrome P-450 at compound concentration of 30 uM; type: ADME; how it was run: as §3
Cytochrome P450 2C19 [20] = biological target: T1, Cytochrome P450 2C19; test: Inhibitory effect in formation of metabolic intermediate complex between Cytochrome P450 and racemic compound 2 at extent, on pre-incubation with compound at 30 uM; type: ADME, Oryctolagus cuniculus; conditions: rabbit

COc1cc(C[C@@H](C)N)c(OC)cc1C
Extent [1]: 23
Rate [2]: 5.2
Rate (Cytochrome P450 2C19 [3]): 5.2
Rate (Cytochrome P450 2C19 [4]): 6.1
Lag time [5]: 14 s
Extent (Cytochrome P450 2C19 [6]): 131
Extent (Cytochrome P450 2C19 [7]): 23
Rate [8]: 17.1
Rate (Cytochrome P450 2C19 [9]): 160
Kd (Cytochrome P450 2C19 [10]): 18 µM
Rate (Cytochrome P450 2C19 [11]): 5.8
Rate [12]: 5.5
Extent (Cytochrome P450 2C19 [13]): 25
Extent (Cytochrome P450 2C19 [14]): 116
Rate (Cytochrome P450 2C19 [15]): 183
Rate [16]: 17.5
Extent (Cytochrome P450 2C19 [17]): 105
Rate [18]: 6.1
Extent [19]: 78
Extent (Cytochrome P450 2C19 [20]): 21
